This passage reports Activity results from ChEMBL document CHEMBL1157787, “Design, synthesis and evaluation of progesterone-adenine hybrids as bivalent inhibitors of P-glycoprotein-mediated multidrug efflux” (Bioorg Med Chem Lett, 2010).

The subject of data set [1] is K562. The data set can be described thus: Cytotoxicity against human K562 cells expressing very low P-glycoprotein at 10 uM after 24 hrs relative to control.
Data set [2] deals with T1, ATP-dependent translocase ABCB1 (Homo sapiens, UniProt P08183). The data set is described as follows: Inhibition of P-glycoprotein-mediated daunorubicin efflux in K562/R7 human leukemic cells overexpressing P-glycoprotein assessed as intracellular accumulation of daunorubicin at 10 uM after 1 hr by flow cytometry relative to progesterone. Details: scale not given: the % may be the effect or the level left. Type of data set: cell-based. The essentials: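 Pgp-overexpressing resistant K562/R7 human leukemic cells; intracellular daunorubicin (1 μM) accumulation measured with compound at 10 μM. Accumulation with progesterone (10 μM) was set as 100%, and compound values were expressed as percent of that, with standard deviation.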
A general note: A flow cytometer gives signals particle by particle.

Data set [3] addresses T1, ATP-dependent translocase ABCB1. The data set is described as follows: Inhibition of P-glycoprotein-mediated daunorubicin efflux in K562/R7 human leukemic cells overexpressing P-glycoprotein assessed as intracellular accumulation of daunorubicin at 10 uM after 1 hr by flow cytometry. Format: cell-based. Details: scale not given: the % may be the effect or the level left. An outline of the steps: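 K562/R7 human leukemic cells overexpressing Pgp; intracellular daunorubicin (1 μM) accumulation measured with test compounds at 10 μM. Progesterone (10 μM) served as positive control; accumulation with progesterone set as 100%, values expressed as percent of progesterone accumulation; standard deviation reported.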

T1 sequence (P08183 whole entry): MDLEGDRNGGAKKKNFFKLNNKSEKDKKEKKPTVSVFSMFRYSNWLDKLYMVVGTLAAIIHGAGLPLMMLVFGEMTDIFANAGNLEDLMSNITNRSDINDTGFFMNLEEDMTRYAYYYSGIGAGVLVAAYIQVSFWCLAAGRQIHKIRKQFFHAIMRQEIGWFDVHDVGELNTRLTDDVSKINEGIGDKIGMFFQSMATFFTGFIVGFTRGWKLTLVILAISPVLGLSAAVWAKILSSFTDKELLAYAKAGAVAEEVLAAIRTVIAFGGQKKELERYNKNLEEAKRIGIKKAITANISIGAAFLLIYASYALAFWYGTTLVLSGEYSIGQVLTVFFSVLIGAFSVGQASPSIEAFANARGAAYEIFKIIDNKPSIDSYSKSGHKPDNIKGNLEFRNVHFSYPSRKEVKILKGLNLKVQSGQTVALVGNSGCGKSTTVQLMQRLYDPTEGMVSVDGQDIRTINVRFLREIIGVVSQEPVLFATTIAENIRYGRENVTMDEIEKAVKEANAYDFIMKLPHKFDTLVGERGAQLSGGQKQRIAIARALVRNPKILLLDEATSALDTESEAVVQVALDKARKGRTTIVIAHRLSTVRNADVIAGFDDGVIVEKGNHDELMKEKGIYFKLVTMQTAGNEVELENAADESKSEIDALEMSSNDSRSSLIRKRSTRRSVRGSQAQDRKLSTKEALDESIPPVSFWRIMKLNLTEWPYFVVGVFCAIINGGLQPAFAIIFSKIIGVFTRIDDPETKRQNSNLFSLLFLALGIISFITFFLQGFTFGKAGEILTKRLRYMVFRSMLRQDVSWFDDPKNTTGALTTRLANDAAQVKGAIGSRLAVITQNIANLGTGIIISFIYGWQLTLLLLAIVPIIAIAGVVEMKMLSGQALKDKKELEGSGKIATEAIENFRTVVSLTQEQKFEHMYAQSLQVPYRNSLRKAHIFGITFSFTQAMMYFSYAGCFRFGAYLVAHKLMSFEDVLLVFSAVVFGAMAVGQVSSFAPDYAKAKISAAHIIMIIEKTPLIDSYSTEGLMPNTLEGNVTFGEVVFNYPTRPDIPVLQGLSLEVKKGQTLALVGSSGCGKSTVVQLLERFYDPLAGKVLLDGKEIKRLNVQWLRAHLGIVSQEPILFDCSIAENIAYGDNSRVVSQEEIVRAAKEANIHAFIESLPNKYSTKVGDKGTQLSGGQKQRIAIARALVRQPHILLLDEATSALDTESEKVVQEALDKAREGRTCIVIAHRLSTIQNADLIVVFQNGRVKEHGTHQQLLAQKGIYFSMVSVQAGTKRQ

In the case of `C[C@]12CC[C@H]3[C@@H](CCC4=CC(=O)CC[C@@]43C)[C@@H]1CC[C@@H]2C(=O)NC/C=C/Cn1cnc2c(N)ncnc21`, the results for the Activity in data set [1] and in data set [2] were 80% and 72.2%, respectively. For `C[C@]12CC[C@H]3[C@@H](CCC4=CC(=O)CC[C@@]43C)[C@@H]1CC[C@@H]2C(=O)NC/C=C\Cn1cnc2c(N)ncnc21`, in that order: 80% and 86.2%. `C[C@]12CC[C@H]3[C@@H](CCC4=CC(=O)CC[C@@]43C)[C@@H]1CC[C@@H]2C(=O)NCCCCn1cnc2c(N)ncnc21`: the figures for the Activity in data set [1] and in data set [2] were 80% and 78%, respectively. Regarding `C[C@]12CC[C@H]3[C@@H](CCC4=CC(=O)CC[C@@]43C)[C@@H]1CC[C@@H]2C(=O)NCCCCCCn1cnc2c(N)ncnc21`, the values for the Activity in data set [1] and in data set [2] were 80% and 110.9%, respectively. For `C[C@]12CC[C@H]3[C@@H](CCC4=CC(=O)CC[C@@]43C)[C@@H]1CC[C@@H]2C(=O)NC[C@H]1CC[C@H](Cn2cnc3c(N)ncnc32)CC1`, in that order: 80% and 98.9%. On to `C[C@]12CC[C@H]3[C@@H](CCC4=CC(=O)CC[C@@]43C)[C@@H]1CC[C@@H]2C(=O)NCc1ccc(Cn2cnc3c(N)ncnc32)cc1`, for which the Activity in data set [1] turned out to be 80%; in data set [2] it was 98.1%. In the case of `C[C@]12CC[C@H]3[C@@H](CCC4=CC(=O)CC[C@@]43C)[C@@H]1CC[C@@H]2C(=O)NCC#CCn1cnc2c(N)ncnc21`, the Activity in data set [1] turned out to be 80%; in data set [2], 61.2%. On to `CC(=O)[C@H]1CC[C@H]2[C@@H]3CCC4=CC(=O)CC[C@]4(C)[C@H]3CC[C@]12C` [PROGESTERONE], for which the Activity in data set [3] is reported as 25%.
